Measurements from ChEMBL document CHEMBL1144684, “Evaluation of a series of naphthamides as potent, orally active vascular endothelial growth factor receptor-2 tyrosine kinase inhibitors” (J Med Chem, 2008).
pIC50: −log10 of the molar value. In brackets after ≈: the same amount, converted by molar mass. Activity calls are given as the source filed them. The calls are words filed in the database; no cut-off is given here.

Tests used:
Angiopoietin-1 receptor = Angiopoietin-1 receptor (Homo sapiens, UniProt Q02763); experiment: Inhibition of Tie2
[1] = molecular target: Hepatocyte growth factor receptor (Homo sapiens, UniProt P08581); experiment: Inhibition of c-Met
Aurora kinase A = molecular target: T1, Aurora kinase A (Homo sapiens, UniProt O14965); experiment: Inhibition of Aurora A
T1 sequence (O14965 whole entry): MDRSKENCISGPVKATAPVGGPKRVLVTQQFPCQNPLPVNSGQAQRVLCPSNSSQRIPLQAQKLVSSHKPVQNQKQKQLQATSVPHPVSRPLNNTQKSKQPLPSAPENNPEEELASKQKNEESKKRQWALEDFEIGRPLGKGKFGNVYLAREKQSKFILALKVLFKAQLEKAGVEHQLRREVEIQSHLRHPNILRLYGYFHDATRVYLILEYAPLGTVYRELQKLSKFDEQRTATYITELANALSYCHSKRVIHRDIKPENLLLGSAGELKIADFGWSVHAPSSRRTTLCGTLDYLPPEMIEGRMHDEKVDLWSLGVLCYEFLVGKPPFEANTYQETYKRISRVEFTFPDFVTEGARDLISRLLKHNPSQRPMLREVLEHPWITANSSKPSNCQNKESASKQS

Aurora kinase B = Aurora kinase B (Homo sapiens, UniProt Q96GD4); experiment: Inhibition of Aurora B
HUVEC [2] = experiment: Inhibition of VEGF-induced proliferation of HUVEC; assay type: functional, cell-based; details: Homo sapiens
[3] = molecular target: Tyrosine-protein kinase Lck (Homo sapiens, UniProt P06239); experiment: Inhibition of Lck
HUVEC [4] = experiment: Inhibition of bFGF-induced proliferation of HUVEC; assay type: functional, cell-based; details: Homo sapiens
In short: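 HUVEC seeded at 3000/well in DMEM with 10% FBS, 22 h; 2 h preincubation with serial compound dilutions, then 50 ng/mL VEGF or 20 ng/mL bFGF for 72 h at 37 °C. Freeze–thaw, CyQuant DNA dye read-out; IC50 by four-parameter logistic fit, averaged over ≥2 experiments.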

HUVEC [5] = experiment: Selectivity of IC50 for VEGF-induced proliferation over IC50 for bFGF-induced proliferation of HUVEC; assay type: functional, Homo sapiens
In short: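 HUVECs were seeded at 3000 cells/well in DMEM/10% FBS with pen/strep and cultured for 22 h. They were preincubated 2 h with serially diluted compound, then stimulated with 50 ng/mL VEGF or 20 ng/mL bFGF for 72 h at 37 °C, 5% CO2. Cells were washed, frozen at -70 °C and stained with CyQuant. IC50s came from a four-parameter logistic fit, averaged over ≥2 experiments; the VEGF IC50 was compared against the bFGF IC50.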

[6] = molecular target: Vascular endothelial growth factor receptor 3 (Homo sapiens) (UniProt P35916); experiment: Inhibition of human VEGFR3
[7] = molecular target: Vascular endothelial growth factor receptor 2 (Homo sapiens, UniProt P35968)
[8] = Aqueous solubility in 0.01 N Hcl; assay type: physicochemical
[9] = Intrinsic clearance in rat liver microsomes at 1 uM; assay type: ADME, Microsome; details: read-out: Stability
In short: (§1)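 Human or rat liver microsomes (0.25 mg protein/mL) with 1 mM NADPH, 2 mM MgCl2 in 50 mM potassium phosphate pH 7.4 at 37 °C; compound 1 µM final. Sampled 0–40 min into acetonitrile, LC-MS/MS; ln % remaining vs time slope gives T1/2; CLint = (0.693/T1/2)/0.25 mg/mL.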

[10] = Intrinsic clearance in human liver microsomes at 1 uM; assay type: ADME, Microsome; details: read-out: Stability; in short: as §1
[11] = Clearance in Sprague-Dawley rat at 0.5 mg/kg, iv; assay type: ADME, organism-based; parameters: dose 0.5 mg/kg, route intravenous; details: in vivo
In short: (§2)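 Male Sprague–Dawley rats dosed iv via femoral vein as DMSO solution (1 or 0.5 mg/kg) or po by gavage as OraPlus suspension (pH 2.0–2.2 with methanesulfonic acid; 10 or 2 mg/kg). Serial jugular blood over 12–24 h; plasma acetonitrile precipitation, LC-MS/MS (MRM) with internal standard; noncompartmental parameters.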

[12] = Volume of distribution at steady state in Sprague-Dawley rat at 0.5 mg/kg, iv; assay type: ADME, organism-based; parameters: dose 0.5 mg/kg, route intravenous; details: in vivo, read-out: Vdss
In short: (§3)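 Male Sprague–Dawley rats dosed iv at 0.5 mg/kg as DMSO solution or po at 2 mg/kg as suspension in 100% OraPlus. Serial jugular blood, plasma LC-MS/MS quantitation, noncompartmental analysis.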

[13] = Half life in Sprague-Dawley rat at 0.5 mg/kg, iv; assay type: ADME, organism-based; parameters: dose 0.5 mg/kg, route intravenous; details: in vivo; in short: as §2
[14] = AUC (0 to infinity) in Sprague-Dawley rat at 2 mg/kg, po; assay type: ADME, organism-based; parameters: time infinity, dose 2 mg/kg, route oral; details: plasma; in short: as §2
[15] = Cmax in Sprague-Dawley rat at 2 mg/kg, po; assay type: ADME, organism-based; parameters: dose 2 mg/kg, route oral; details: in vivo; in short: as §2
[16] = Tmax in Sprague-Dawley rat at 2 mg/kg, po; assay type: ADME, organism-based; parameters: dose 2 mg/kg, route oral; details: in vivo; in short: as §3
[17] = Oral bioavailability in Sprague-Dawley rat at 2 mg/kg; assay type: ADME, organism-based; details: in vivo; in short: as §3

Chain of Hepatocyte growth factor receptor (P08581 whole entry): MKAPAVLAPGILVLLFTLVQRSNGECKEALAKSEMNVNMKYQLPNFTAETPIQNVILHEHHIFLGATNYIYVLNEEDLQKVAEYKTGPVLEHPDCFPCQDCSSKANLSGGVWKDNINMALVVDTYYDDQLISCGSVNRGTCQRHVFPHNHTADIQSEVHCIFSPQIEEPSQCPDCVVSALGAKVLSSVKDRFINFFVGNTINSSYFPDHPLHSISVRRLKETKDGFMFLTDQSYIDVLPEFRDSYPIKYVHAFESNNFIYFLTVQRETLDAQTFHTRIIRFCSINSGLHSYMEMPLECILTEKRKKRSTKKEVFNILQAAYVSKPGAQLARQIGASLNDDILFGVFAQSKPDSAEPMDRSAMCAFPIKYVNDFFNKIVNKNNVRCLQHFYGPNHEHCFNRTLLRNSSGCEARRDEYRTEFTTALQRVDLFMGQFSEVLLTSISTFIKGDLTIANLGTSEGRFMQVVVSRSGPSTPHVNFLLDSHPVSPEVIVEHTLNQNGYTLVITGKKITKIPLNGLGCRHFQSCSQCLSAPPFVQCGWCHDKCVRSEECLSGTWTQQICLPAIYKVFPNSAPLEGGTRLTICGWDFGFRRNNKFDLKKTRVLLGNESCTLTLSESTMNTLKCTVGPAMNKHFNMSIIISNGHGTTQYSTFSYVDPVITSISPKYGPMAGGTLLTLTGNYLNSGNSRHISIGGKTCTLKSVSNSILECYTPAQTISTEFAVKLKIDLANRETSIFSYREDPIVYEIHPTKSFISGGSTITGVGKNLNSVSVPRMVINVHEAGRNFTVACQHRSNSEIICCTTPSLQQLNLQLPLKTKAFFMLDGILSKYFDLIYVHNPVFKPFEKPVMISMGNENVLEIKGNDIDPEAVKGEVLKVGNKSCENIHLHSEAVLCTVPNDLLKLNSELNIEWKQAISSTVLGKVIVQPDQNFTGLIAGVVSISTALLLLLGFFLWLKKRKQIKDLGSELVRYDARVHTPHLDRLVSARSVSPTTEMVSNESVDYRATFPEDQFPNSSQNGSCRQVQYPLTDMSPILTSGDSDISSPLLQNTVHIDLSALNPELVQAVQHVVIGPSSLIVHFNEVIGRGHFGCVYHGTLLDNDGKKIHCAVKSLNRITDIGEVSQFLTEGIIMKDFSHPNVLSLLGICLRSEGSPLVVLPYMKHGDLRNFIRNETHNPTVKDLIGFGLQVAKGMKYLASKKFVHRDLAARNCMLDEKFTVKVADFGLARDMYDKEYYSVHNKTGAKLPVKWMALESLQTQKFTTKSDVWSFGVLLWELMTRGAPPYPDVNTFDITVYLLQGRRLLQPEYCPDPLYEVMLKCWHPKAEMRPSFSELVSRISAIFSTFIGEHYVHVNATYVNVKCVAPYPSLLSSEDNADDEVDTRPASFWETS
Chain of Vascular endothelial growth factor receptor 2 (P35968 whole entry): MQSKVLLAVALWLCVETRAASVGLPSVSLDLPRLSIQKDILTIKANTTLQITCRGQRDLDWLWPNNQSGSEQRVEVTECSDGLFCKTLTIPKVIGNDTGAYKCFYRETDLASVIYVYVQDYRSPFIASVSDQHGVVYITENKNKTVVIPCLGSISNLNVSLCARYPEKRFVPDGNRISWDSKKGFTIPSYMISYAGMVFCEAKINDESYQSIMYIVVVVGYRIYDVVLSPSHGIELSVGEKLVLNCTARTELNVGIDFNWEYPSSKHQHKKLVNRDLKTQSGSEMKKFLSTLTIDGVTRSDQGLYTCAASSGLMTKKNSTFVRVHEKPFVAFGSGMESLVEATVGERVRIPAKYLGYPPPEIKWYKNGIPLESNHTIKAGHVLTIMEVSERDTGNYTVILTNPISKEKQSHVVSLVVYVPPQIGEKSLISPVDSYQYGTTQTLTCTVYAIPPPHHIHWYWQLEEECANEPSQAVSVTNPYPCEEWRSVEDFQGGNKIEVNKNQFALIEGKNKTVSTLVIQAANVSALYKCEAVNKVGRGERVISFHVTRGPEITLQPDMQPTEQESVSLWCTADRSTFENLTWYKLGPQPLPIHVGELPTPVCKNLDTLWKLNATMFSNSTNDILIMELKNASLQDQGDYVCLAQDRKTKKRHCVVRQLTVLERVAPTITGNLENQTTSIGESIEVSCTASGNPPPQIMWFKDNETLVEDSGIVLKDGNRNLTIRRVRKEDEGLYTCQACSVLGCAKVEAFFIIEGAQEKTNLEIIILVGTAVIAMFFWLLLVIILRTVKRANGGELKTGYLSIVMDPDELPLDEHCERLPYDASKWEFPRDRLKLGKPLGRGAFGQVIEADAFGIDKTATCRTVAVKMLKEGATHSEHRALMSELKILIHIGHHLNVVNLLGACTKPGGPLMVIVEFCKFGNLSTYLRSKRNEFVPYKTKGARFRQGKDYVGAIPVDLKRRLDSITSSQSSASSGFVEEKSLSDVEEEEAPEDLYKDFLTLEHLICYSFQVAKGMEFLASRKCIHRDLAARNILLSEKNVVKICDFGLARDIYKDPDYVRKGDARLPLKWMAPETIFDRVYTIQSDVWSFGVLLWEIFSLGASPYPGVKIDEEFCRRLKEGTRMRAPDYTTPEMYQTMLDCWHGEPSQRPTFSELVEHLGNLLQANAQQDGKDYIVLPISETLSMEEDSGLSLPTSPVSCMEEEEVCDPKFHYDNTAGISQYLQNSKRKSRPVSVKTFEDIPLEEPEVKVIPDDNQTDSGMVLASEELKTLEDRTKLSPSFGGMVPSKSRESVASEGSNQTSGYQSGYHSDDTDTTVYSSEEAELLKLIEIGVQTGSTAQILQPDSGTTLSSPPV
Chain of Aurora kinase B (Q96GD4 whole entry): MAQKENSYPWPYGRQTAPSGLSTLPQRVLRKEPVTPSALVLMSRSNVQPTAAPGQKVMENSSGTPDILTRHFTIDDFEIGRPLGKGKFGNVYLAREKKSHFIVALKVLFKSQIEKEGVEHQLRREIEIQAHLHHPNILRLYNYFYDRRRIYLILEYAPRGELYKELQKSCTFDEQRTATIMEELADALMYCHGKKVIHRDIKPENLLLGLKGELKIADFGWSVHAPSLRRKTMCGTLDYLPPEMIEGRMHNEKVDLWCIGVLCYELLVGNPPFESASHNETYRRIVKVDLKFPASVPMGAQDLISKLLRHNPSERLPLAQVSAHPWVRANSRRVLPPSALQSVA
Chain of Tyrosine-protein kinase Lck (P06239 whole entry): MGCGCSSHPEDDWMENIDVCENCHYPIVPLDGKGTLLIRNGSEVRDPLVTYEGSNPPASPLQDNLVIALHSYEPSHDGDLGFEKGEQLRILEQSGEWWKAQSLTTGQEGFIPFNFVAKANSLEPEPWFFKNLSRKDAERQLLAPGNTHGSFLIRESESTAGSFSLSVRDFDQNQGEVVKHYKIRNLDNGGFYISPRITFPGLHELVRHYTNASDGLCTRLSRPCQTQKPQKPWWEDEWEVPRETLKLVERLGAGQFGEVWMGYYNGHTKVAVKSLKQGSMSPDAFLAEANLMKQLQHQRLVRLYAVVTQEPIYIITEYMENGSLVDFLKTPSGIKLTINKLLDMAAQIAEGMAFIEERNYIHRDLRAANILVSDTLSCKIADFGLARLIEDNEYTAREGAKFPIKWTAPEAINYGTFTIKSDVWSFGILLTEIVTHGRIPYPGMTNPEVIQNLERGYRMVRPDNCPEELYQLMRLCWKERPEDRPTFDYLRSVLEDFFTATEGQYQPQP
Chain of Angiopoietin-1 receptor (Q02763 whole entry): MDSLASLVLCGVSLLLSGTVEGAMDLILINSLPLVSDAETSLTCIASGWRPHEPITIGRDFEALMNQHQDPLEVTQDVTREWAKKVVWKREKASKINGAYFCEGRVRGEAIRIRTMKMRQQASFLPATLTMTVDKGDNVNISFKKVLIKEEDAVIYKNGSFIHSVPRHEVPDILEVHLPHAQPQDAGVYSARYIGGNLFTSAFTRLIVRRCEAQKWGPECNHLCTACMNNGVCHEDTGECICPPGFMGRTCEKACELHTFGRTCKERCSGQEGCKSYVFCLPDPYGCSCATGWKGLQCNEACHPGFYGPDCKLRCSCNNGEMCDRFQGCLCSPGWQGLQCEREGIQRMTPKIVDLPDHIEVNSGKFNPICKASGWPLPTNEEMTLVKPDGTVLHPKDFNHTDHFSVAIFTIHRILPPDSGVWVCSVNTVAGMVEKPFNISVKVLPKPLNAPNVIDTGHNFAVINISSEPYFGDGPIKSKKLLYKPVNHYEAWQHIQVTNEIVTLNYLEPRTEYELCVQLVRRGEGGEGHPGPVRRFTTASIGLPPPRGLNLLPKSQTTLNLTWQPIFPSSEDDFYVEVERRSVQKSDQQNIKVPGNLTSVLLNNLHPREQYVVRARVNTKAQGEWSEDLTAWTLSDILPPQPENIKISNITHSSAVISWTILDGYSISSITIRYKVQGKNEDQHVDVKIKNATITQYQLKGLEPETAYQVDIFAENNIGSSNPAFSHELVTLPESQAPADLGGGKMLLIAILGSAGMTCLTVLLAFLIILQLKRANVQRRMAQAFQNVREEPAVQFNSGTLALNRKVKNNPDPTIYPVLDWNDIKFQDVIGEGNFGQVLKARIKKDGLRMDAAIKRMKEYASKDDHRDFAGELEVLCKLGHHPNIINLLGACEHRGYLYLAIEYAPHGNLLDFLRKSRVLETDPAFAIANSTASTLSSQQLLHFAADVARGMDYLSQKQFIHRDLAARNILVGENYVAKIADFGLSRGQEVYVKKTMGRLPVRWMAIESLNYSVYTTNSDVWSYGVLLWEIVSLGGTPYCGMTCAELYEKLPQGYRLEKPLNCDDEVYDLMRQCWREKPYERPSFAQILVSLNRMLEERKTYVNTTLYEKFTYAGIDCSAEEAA

Row | SMILES | pIC50 (Angiopoietin-1 receptor) | pIC50 [1] | pIC50 (Aurora kinase A) | pIC50 (Aurora kinase B) | pIC50 (HUVEC [2]) | pIC50 [3] | pIC50 (HUVEC [4]) | Selectivity ratio (HUVEC [5]) | Activity [6] | pIC50 [7] | solubility [8] | microsomal CLint at 1 µM [9] | microsomal CLint at 1 µM [10] | clearance [11] | Vd [12] | half-life [13] | AUC(0-inf) [14] | Cmax [15] | Tmax [16] | bioavailability [17]
1 | COc1cc2ncnc(Oc3ccc4c(C(N)=O)cccc4c3)c2cc1OC | 5.08 | 4.70 | 5.08 | 6.17 | 7.80 | – | – | – | – | – | – | – | – | – | – | – | – | – | – | –
2 | COc1cc2nccc(Oc3ccc4c(C(=O)NC5(C)CC5)cccc4c3)c2cc1OC | 5.96 | 5.30 | 6.25 | 7.21 | 7.15 | 5.70 | 5.94 | – | – | – | – | – | – | – | – | – | – | – | – | –
3 | COCCNC(=O)c1cccc2cc(Oc3ncnc4cc(OC)c(OC)cc34)ccc12 | 5.08 | 4.70 | 4.60 | 6.41 | – | – | – | >100 | Active | 6.50 | – | – | – | – | – | – | – | – | – | –
4 | COc1ccc2c(Oc3ccc4c(C(=O)NC5CC5)cccc4c3)ccnc2c1 | 5.08 | 4.70 | 5.08 | – | 8.47 | – | – | >100 | – | 9.35 | – | – | – | – | – | – | – | – | – | –
5 | CNC(=O)c1cccc2cc(Oc3ccnc4cc(OC)c(OC)cc34)ccc12 | 4.60 | 4.70 | 5.44 | 6.96 | 9.35 | 6.15 | 7.34 | – | – | – | – | – | – | – | – | – | – | – | – | –
6 | COc1cc2ncnc(Oc3ccc4c(C(=O)NC5CC5)cccc4c3)c2cc1OC | 5.13 | 4.70 | 5.08 | 6.44 | 8.14 | – | – | >100 | – | 8.54 | – | – | – | – | – | – | – | – | – | –
7 | COCCCNC(=O)c1cccc2cc(Oc3ccnc4cc(OC)c(OC)cc34)ccc12 | 5.08 | – | 5.46 | – | 8.15 | 6.00 | – | >100 | – | 8.38 | – | – | – | – | – | – | – | – | – | –
8 | COc1cc2nccc(Oc3ccc4c(C(=O)Nc5ccc(Cl)cc5)cccc4c3)c2cc1OC | 6.24 | – | 6.43 | – | 8.12 | – | 5.94 | – | – | – | 1.1 µg/mL (≈ 2.27 µM) | – | – | – | – | – | – | – | – | –
9 | COc1cc2nccc(Oc3ccc4c(C(=O)NC5CC5)cccc4c3)c2cc1C(N)=O | 5.74 | 4.70 | 5.36 | 6.73 | 8.92 | – | – | >100 | – | 9.43 | – | 16 µL/min/mg | 12 µL/min/mg | 8.47 mL/min/kg | 0.379 L/kg | 75.6 min | 900 ng·h/mL | 715 ng/mL | 40.2 min | 39%
10 | COc1cc2nccc(Oc3ccc4c(C(=O)NCC(F)(F)F)cccc4c3)c2cc1OC | 4.60 | 4.70 | 6.03 | 7.80 | 7.62 | 4.60 | 5.94 | – | – | 8.42 | – | – | – | – | – | – | – | – | – | –
11 | COCCNC(=O)c1cccc2cc(Oc3ccnc4cc(OC)ccc34)ccc12 | 4.60 | 4.70 | 5.08 | – | 7.70 | – | – | >100 | – | 7.55 | – | – | – | – | – | – | – | – | – | –
12 | COc1ccc2c(Oc3ccc4c(C(N)=O)cccc4c3)ccnc2c1 | 4.60 | 4.70 | 5.08 | 6.89 | 7.80 | – | – | – | – | – | – | – | – | – | – | – | – | – | – | –
13 | COc1cc2nccc(Oc3ccc4c(C(=O)NCC5CC5)cccc4c3)c2cc1OC | 5.03 | 5.28 | 6.08 | 8.00 | 7.66 | 5.96 | 5.94 | – | – | 7.96 | – | – | – | – | – | – | – | – | – | –
14 | COc1cc2nccc(Oc3ccc4c(C(=O)NC(C)C)cccc4c3)c2cc1OC | 4.60 | 4.70 | 5.44 | 6.72 | 8.36 | 5.74 | 5.94 | >100 | – | 8.23 | – | – | – | – | – | – | – | – | – | –
15 | CCCNC(=O)c1cccc2cc(Oc3ccnc4cc(OC)c(OC)cc34)ccc12 | 5.37 | – | 5.77 | – | 8.13 | 5.89 | 6.22 | – | – | – | – | – | – | – | – | – | – | – | – | –
16 | COc1cc2nccc(Oc3ccc4c(C(=O)NC(C)(C)C)cccc4c3)c2cc1OC | 4.60 | 4.96 | 5.43 | – | – | 5.37 | – | >100 | – | 5.82 | – | – | – | – | – | – | – | – | – | –
17 | COc1cc2nccc(Oc3ccc4c(C(=O)NC5CCCC5)cccc4c3)c2cc1OC | 5.85 | 5.49 | 6.21 | – | 8.18 | 5.89 | 5.94 | >100 | – | 7.82 | – | – | – | – | – | – | – | – | – | –
18 | COc1cc2nccc(Oc3ccc4c(C(=O)NC5CCC5)cccc4c3)c2cc1OC | 5.40 | 5.12 | 6.36 | – | 8.17 | 6.00 | 5.94 | >100 | – | 8.89 | – | – | – | – | – | – | – | – | – | –
19 | COc1cc2nccc(Oc3ccc4c(C(N)=O)cccc4c3)c2cc1C(N)=O | 5.28 | 5.13 | 5.17 | 6.41 | – | – | – | – | – | – | – | – | – | – | – | – | – | – | – | –
20 | CCNC(=O)c1cccc2cc(Oc3ccnc4cc(OC)c(OC)cc34)ccc12 | 4.60 | 4.70 | 5.82 | 7.34 | 9.48 | 5.92 | 6.82 | >100 | – | 8.89 | – | – | – | – | – | – | – | – | – | –
